Results from ChEMBL document CHEMBL1275556, “High prevalence of plasmid-mediated quinolone resistance genes qnr and aac(6')-Ib-cr in clinical isolates of Enterobacteriaceae from nine teaching hospitals in China” (2008).

Legend:
Klebsiella pneumoniae [1] = assay: Antimicrobial activity against aac(6')-Ib-cr-positive Klebsiella pneumoniae WH99 harboring wild-type GyrA, ParC, GyrB and qnrB genes by agar dilution method; assay type: functional
In short: (§1)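 MICs were determined on clinical isolates by CLSI agar dilution (M7-A7) and interpreted against CLSI M100-S17 breakpoints.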

Citrobacter freundii [2] = assay: Antimicrobial activity against aac(6')-Ib-cr-positive Citrobacter freundii JN1T by agar dilution method; assay type: functional
In short: (§2)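 MICs were determined by the CLSI agar dilution method (M7-A7) and interpreted against CLSI M100-S17 breakpoints.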

Enterobacter cloacae [3] = assay: Antimicrobial activity against aac(6')-Ib-cr-negative Enterobacter cloacae GZ47T harboring qnrB gene by agar dilution method; assay type: functional
Enterobacter cloacae [4] = assay: Antimicrobial activity against aac(6')-Ib-cr-positive Enterobacter cloacae FJ63T harboring qnrS gene by agar dilution method; assay type: functional
Escherichia coli [5] = assay: Antimicrobial activity against aac(6')-Ib-cr-positive Escherichia coli FJ3 harboring GyrA S83L, ParC S80R mutant, wild-type GyrB and qnrB genes by agar dilution method; assay type: functional; in short: as §2
Citrobacter freundii [6] = assay: Antimicrobial activity against aac(6')-Ib-cr-positive Citrobacter freundii TJ15T harboring wild-type GyrA, ParC, GyrB genes by agar dilution method; assay type: functional; in short: as §2
Citrobacter freundii [7] = assay: Antimicrobial activity against aac(6')-Ib-cr-positive Citrobacter freundii JS33 harboring GyrA T83I mutant, wild-type ParC, GyrB, qnrA and qnrB genes by agar dilution method; assay type: functional; in short: as §2
Citrobacter freundii [8] = assay: Antimicrobial activity against aac(6')-Ib-cr-positive Citrobacter freundii JN1 harboring GyrA T83I, ParC S80I mutant, wild-type GyrB and qnrA genes by agar dilution method; assay type: functional; in short: as §2
Enterobacter cloacae [9] = assay: Antimicrobial activity against aac(6')-Ib-cr-negative Enterobacter cloacae SH39 harboring GyrA S83I, ParC S80I mutant, wild-type GyrB and qnrA genes by agar dilution method; assay type: functional
Klebsiella pneumoniae [10] = assay: Antimicrobial activity against aac(6')-Ib-cr-positive Klebsiella pneumoniae JN41T harboring qnrB gene by agar dilution method; assay type: functional
In short: (§3)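 Transconjugants were made by conjugating a qnr/aac(6')-Ib-cr donor with azide-resistant E. coli J53. Selection used Trypticase soy agar with sodium azide 150 µg/ml and sulfamethoxazole 180 µg/ml. […] MICs were read by CLSI agar dilution (M7-A7) and interpreted per M100-S17.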

Enterobacter cloacae [11] = assay: Antimicrobial activity against aac(6')-Ib-cr-negative Enterobacter cloacae WH42T harboring qnrA gene by agar dilution method; assay type: functional
Klebsiella pneumoniae [12] = assay: Antimicrobial activity against aac(6')-Ib-cr-positive Klebsiella pneumoniae SY26T harboring wild-type GyrA, ParC, GyrB and qnrB genes by agar dilution method; assay type: functional
In short: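 Transconjugants were made by conjugating a qnr/aac(6')-Ib-cr donor with azide-resistant E. coli J53. MICs were read by CLSI agar dilution (M7-A7) and interpreted per M100-S17.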

Escherichia coli [13] = assay: Antimicrobial activity against aac(6')-Ib-cr-negative Escherichia coli PU12T harboring wild-type GyrA, GyrB, ParC and qnrS genes by agar dilution method; assay type: functional; in short: as §2
Enterobacter cloacae [14] = assay: Antimicrobial activity against aac(6')-Ib-cr-negative Enterobacter cloacae FJ61 harboring GyrA S83I, GyrA D87A, ParC S80I mutant, wild-type GyrB and qnrS genes by agar dilution method; assay type: functional
Enterobacter cloacae [15] = assay: Antimicrobial activity against aac(6')-Ib-cr-negative Enterobacter cloacae GZ47 harboring qnrB and qnrS genes by agar dilution method; assay type: functional
Enterobacter cloacae [16] = assay: Antimicrobial activity against aac(6')-Ib-cr-negative Enterobacter cloacae SH39T harboring qnrA gene by agar dilution method; assay type: functional
Enterobacter cloacae [17] = assay: Antimicrobial activity against aac(6')-Ib-cr-negative Enterobacter cloacae FJ67T harboring qnrS gene by agar dilution method; assay type: functional
Enterobacter cloacae [18] = assay: Antimicrobial activity against aac(6')-Ib-cr-negative Enterobacter cloacae WH42 harboring wild-type GyrA, ParC, GyrB and qnrA genes by agar dilution method; assay type: functional
Enterobacter cloacae [19] = assay: Antimicrobial activity against aac(6')-Ib-cr-positive Enterobacter cloacae FJ63 harboring GyrA S83I, GyrA D87A, ParC S80I mutant, wild-type GyrB and qnrS genes by agar dilution method; assay type: functional
Citrobacter freundii [20] = assay: Antimicrobial activity against aac(6')-Ib-cr-negative Citrobacter freundii JN64T harboring qnrA gene by agar dilution method; assay type: functional; in short: as §2
Enterobacter cloacae [21] = assay: Antimicrobial activity against aac(6')-Ib-cr-negative Enterobacter cloacae GZ51 harboring qnrA gene by agar dilution method; assay type: functional
Escherichia coli [22] = assay: Antimicrobial activity against aac(6')-Ib-cr-negative Escherichia coli PU12 harboring GyrA S83L mutant, wild-type GyrB, ParC and qnrS genes by agar dilution method; assay type: functional; in short: as §2
Klebsiella pneumoniae [23] = assay: Antimicrobial activity against aac(6')-Ib-cr-positive Klebsiella pneumoniae GZ40T harboring qnrB gene by agar dilution method
Klebsiella pneumoniae [24] = assay: Antimicrobial activity against aac(6')-Ib-cr-negative Klebsiella pneumoniae SY22 harboring GyrA S83I, ParC S80I mutant, wild-type GyrB and qnrS genes by agar dilution method; assay type: functional; in short: as §2
Klebsiella pneumoniae [25] = assay: Antimicrobial activity against aac(6')-Ib-cr-positive Klebsiella pneumoniae GZ40 harboring GyrA S83I, ParC S80I mutant, wild-type GyrB and qnrB genes by agar dilution method; assay type: functional; in short: as §2
Citrobacter freundii [26] = assay: Antimicrobial activity against aac(6')-Ib-cr-positive Citrobacter freundii TJ15 harboring GyrA T83I, ParC S80I mutant, wild-type GyrB, qnrB genes by agar dilution method; assay type: functional; in short: as §2
Klebsiella pneumoniae [27] = assay: Antimicrobial activity against aac(6')-Ib-cr-positive Klebsiella pneumoniae SY26 harboring GyrA S83I, ParC S80I mutant, wild-type GyrB and qnrB genes by agar dilution method; assay type: functional; in short: as §1
Klebsiella pneumoniae [28] = assay: Antimicrobial activity against aac(6')-Ib-cr-negative Klebsiella pneumoniae SY22T harboring qnrS gene by agar dilution method; assay type: functional; in short: as §2
Citrobacter freundii [29] = assay: Antimicrobial activity against aac(6')-Ib-cr-positive Citrobacter freundii JS33T harboring qnrA gene by agar dilution method; assay type: functional; in short: as §2
Klebsiella pneumoniae [30] = assay: Antimicrobial activity against aac(6')-Ib-cr-positive Klebsiella pneumoniae JN41 harboring GyrA S83I, ParC S80I mutant, wild-type GyrB and qnrB genes by agar dilution method; assay type: functional; in short: as §1
Escherichia coli [31] = assay: Antimicrobial activity against aac(6')-Ib-cr-positive Escherichia coli FJ3T harboring wild-type GyrA, ParC, GyrB and qnrB genes by agar dilution method
Citrobacter freundii [32] = assay: Antimicrobial activity against aac(6')-Ib-cr-positive Citrobacter freundii PU55T harboring wild-type GyrA, ParC, GyrB and qnrA genes by agar dilution method
Enterobacter cloacae [33] = assay: Antimicrobial activity against aac(6')-Ib-cr-negative Enterobacter cloacae FJ61T harboring qnrS gene by agar dilution method; assay type: functional
Klebsiella pneumoniae [34] = assay: Antimicrobial activity against aac(6')-Ib-cr-positive Klebsiella pneumoniae JN132 harboring GyrA S83I, ParC S80I mutant, wild-type GyrB and qnrB genes by agar dilution method; assay type: functional; in short: as §1
Citrobacter freundii [35] = assay: Antimicrobial activity against aac(6')-Ib-cr-positive Citrobacter freundii PU55 harboring GyrA T83I, ParC S80I mutant, wild-type GyrB, qnrA genes by agar dilution method; assay type: functional; in short: as §2
Klebsiella pneumoniae [36] = assay: Antimicrobial activity against aac(6')-Ib-cr-positive Klebsiella pneumoniae WH99T harboring qnrB gene by agar dilution method; assay type: functional; in short: as §3
Klebsiella pneumoniae [37] = assay: Antimicrobial activity against aac(6')-Ib-cr-positive Klebsiella pneumoniae JN132T harboring qnrB gene by agar dilution method; assay type: functional; in short: as §3
Escherichia coli [38] = assay: Antimicrobial activity against Escherichia coli J53 harboring wild-type GyrA, ParC, GyrB genes by agar dilution method
Citrobacter freundii [39] = assay: Antimicrobial activity against aac(6')-Ib-cr-negative Citrobacter freundii JN64 harboring GyrA T83I, wild-type ParC, GyrB and qnrA genes by agar dilution method; assay type: functional; in short: as §2
Enterobacter cloacae [40] = assay: Antimicrobial activity against aac(6')-Ib-cr-negative Enterobacter cloacae FJ67 harboring […] and qnrS genes by agar dilution method; assay type: functional
Enterobacter cloacae [41] = assay: Antimicrobial activity against aac(6')-Ib-cr-negative Enterobacter cloacae GZ51T harboring qnrA gene by agar dilution method; assay type: functional

Measured: MIC

NCC[C@H](O)C(=O)N[C@@H]1C[C@H](N)[C@@H](O[C@H]2O[C@H](CN)[C@@H](O)[C@H](O)[C@H]2O)[C@H](O)[C@H]1O[C@H]1O[C@H](CO)[C@@H](O)[C@H](N)[C@H]1O [AMIKACIN]
8 µg/mL: Escherichia coli [22] | Klebsiella pneumoniae [25]
32 µg/mL: Klebsiella pneumoniae [12] | Enterobacter cloacae [40]
16 µg/mL: Enterobacter cloacae [11] | Enterobacter cloacae [17] | Enterobacter cloacae [18]
1 µg/mL: Enterobacter cloacae [3] | Enterobacter cloacae [15] | Escherichia coli [38]
64 µg/mL: Enterobacter cloacae [4] | Klebsiella pneumoniae [27] | Klebsiella pneumoniae [34] | Klebsiella pneumoniae [37]
2 µg/mL: Klebsiella pneumoniae [1] | Citrobacter freundii [2] | Enterobacter cloacae [9] | Enterobacter cloacae [14] | Enterobacter cloacae [16] | Klebsiella pneumoniae [24] | Klebsiella pneumoniae [28] | Escherichia coli [31] | Enterobacter cloacae [33] | Klebsiella pneumoniae [36]
> 256 µg/mL: Enterobacter cloacae [19] | Citrobacter freundii [20] | Enterobacter cloacae [21] | Citrobacter freundii [39] | Enterobacter cloacae [41]
4 µg/mL: all other assays above
